{"source": "ChEMBL document CHEMBL1140915", "about": "“Second-generation highly potent and selective inhibitors of the hepatitis C virus NS3 serine protease” (J Med Chem, 2009)", "key": {"[1]": {"experiment": "Inhibition of HCV NS3 protease in absence of human serum", "design": "species or system Hepacivirus hominis", "procedure,_shortened": "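Continuous enzymatic assay using NS4A-tethered single-chain HCV NS3 serine protease, without human serum. Ki* is the equilibrium constant, which includes the reversible covalent ketone–serine bond. Compounds were tested as P1 diastereomer mixtures (2:1 to 1:2) that equilibrate rapidly under assay conditions.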"}, "[2]": {"tested_on": "Hepatitis C virus", "experiment": "Antiviral activity against HCV assessed as inhibition of virus replication by cell based assay in absence of human serum", "format": "functional, Hepacivirus hominis", "procedure,_shortened": "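Replicon-based cellular assay run without human serum. EC90 is the concentration that inhibits replicon replication by 90%. Compounds were tested as rapidly equilibrating P1 diastereomer mixtures.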"}, "[3]": {"experiment": "Selectivity for HCV NS3 protease over human neutrophil elastase", "procedure,_shortened": "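Compounds were also assayed against human neutrophil elastase. Selectivity is expressed as the HNE/HCV ratio of the two enzyme potencies.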"}, "[4]": {"experiment": "AUC in rat at 10 mg/kg, po administered with 20% HPBCD", "format": "ADME, organism-based", "design": "dose 10 mg/kg, route oral", "settings": "plasma"}, "[5]": {"experiment": "AUC in monkey at 3 mg/kg, po administered with 0.4% hydroxypropyl methylcellulose", "format": "ADME, organism-based, Macaca mulatta", "design": "dose 3 mg/kg, route oral", "settings": "rhesus monkey, in vivo"}, "[6]": {"experiment": "AUC in dog at 3 mg/kg, po administered with 0.4% hydroxypropyl methylcellulose", "format": "ADME, organism-based, Canis lupus familiaris", "design": "dose 3 mg/kg, route oral", "settings": "in vivo"}, "[7]": {"experiment": "AUC in rat at 3 mg/kg, iv administered with 0.4% hydroxypropyl methylcellulose", "format": "ADME, organism-based", "design": "dose 3 mg/kg, route intravenous", "settings": "in vivo"}, "[8]": {"experiment": "AUC in monkey at 1 mg/kg, iv administered with 0.4% hydroxypropyl methylcellulose", "format": "ADME, organism-based, Macaca mulatta", "design": "dose 1 mg/kg, route intravenous", "settings": "rhesus monkey, in vivo"}, "[9]": {"experiment": "AUC in dog at 2 mg/kg, iv administered with 0.4% hydroxypropyl methylcellulose", "format": "ADME, organism-based, Canis lupus familiaris", "design": "dose 2 mg/kg, route intravenous", "settings": "in vivo"}, "[10]": {"experiment": "Half life in rat at 3 mg/kg, iv administered with 0.4% hydroxypropyl methylcellulose", "format": "ADME, organism-based", "design": "dose 3 mg/kg, route intravenous", "settings": "in vivo"}, "[11]": {"experiment": "Half life in monkey at 1 mg/kg, iv administered with 0.4% hydroxypropyl methylcellulose", "format": "ADME, organism-based, Macaca mulatta", "design": "dose 1 mg/kg, route intravenous", "settings": "rhesus monkey, in vivo"}, "[12]": {"experiment": "Half life in dog at 2 mg/kg, iv administered with 0.4% hydroxypropyl methylcellulose", "format": "ADME, organism-based, Canis lupus familiaris", "design": "dose 2 mg/kg, route intravenous", "settings": "in vivo"}, "[13]": {"experiment": "Bioavailability in rat at 10 mg/kg, po administered with 0.4% hydroxypropyl methylcellulose", "format": "ADME, organism-based", "settings": "in vivo"}, "[14]": {"experiment": "Bioavailability in monkey at 3 mg/kg, po administered with 0.4% hydroxypropyl methylcellulose", "format": "ADME, organism-based, Macaca mulatta", "settings": "rhesus monkey, in vivo"}, "[15]": {"experiment": "Bioavailability in dog at 3 mg/kg, po administered with 0.4% hydroxypropyl methylcellulose", "format": "ADME, organism-based, Canis lupus familiaris", "settings": "in vivo"}, "[16]": {"experiment": "Drug level in rat liver after 6 hrs", "format": "ADME, tissue-based", "settings": "read-out: Drug uptake", "procedure,_shortened": "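In rat, compound level in liver was measured 6 h after dosing in 0.4% MC and reported as ng/g tissue.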"}, "[17]": {"experiment": "AUC in rat at 10 mg/kg, po administered with 0.4% hydroxypropyl methyl cellulose", "format": "ADME, organism-based", "design": "dose 10 mg/kg, route oral", "settings": "in vivo"}}, "data": [{"compound": "C=CCNC(=O)C(=O)C(CC1CC1)NC(=O)[C@@H]1[C@@H]2[C@H](CN1C(=O)[C@@H](NC(=O)NC(CN1C(=O)CC(C)(C)CC1=O)C(C)(C)C)C(C)(C)C)C2(C)C", "note": "(single isomer, unassigned)", "values": [{"measurement": "Ki", "setting": "[1]", "result": 4, "unit": "nM"}, {"measurement": "EC90", "setting": "[2]", "result": 30, "unit": "nM"}, {"measurement": "Ratio", "setting": "[3]", "result": 7100}, {"measurement": "AUC", "setting": "[4]", "result": 1.2, "unit": "µM·h"}, {"measurement": "AUC", "setting": "[5]", "result": 0.1, "unit": "µM·h"}, {"measurement": "AUC", "setting": "[6]", "result": 1.2, "unit": "µM·h"}, {"measurement": "AUC", "setting": "[7]", "result": 1.6, "unit": "µM·h"}, {"measurement": "AUC", "setting": "[8]", "result": 0.7, "unit": "µM·h"}, {"measurement": "AUC", "setting": "[9]", "result": 2.2, "unit": "µM·h"}, {"measurement": "half-life", "setting": "[10]", "result": 7.4, "unit": "h"}, {"measurement": "half-life", "setting": "[11]", "result": 2.3, "unit": "h"}, {"measurement": "half-life", "setting": "[12]", "result": 2.7, "unit": "h"}, {"measurement": "bioavailability", "setting": "[13]", "result": 22, "unit": "%"}, {"measurement": "bioavailability", "setting": "[14]", "result": 4, "unit": "%"}, {"measurement": "bioavailability", "setting": "[15]", "result": 35, "unit": "%"}, {"measurement": "concentration at 6 h", "setting": "[16]", "result": 1800, "unit": "ng/g"}, {"measurement": "AUC", "setting": "[17]", "result": 0.9, "unit": "µM·h"}]}]}
